# Data from ChEMBL document CHEMBL4689842, “EUbOPEN Chemogenomics Library wave 1” (2021).
# Tested on: U2OS
# Test: Multiplex assay against U2OS
# Assay type: toxicity, cell-based
# Conditions: human
# Summary of the method: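 Hoechst33342, BioTracker Green Microtubule Cytoskeleton Dye, MitoTracker Red and Annexin V Alexa Fluor 680 were added to live cells at seeding, and imaging on a CQ1 microscope at 37°C and 5% CO2 followed compound addition. Gating by CellPathfinder machine learning separated cells into Hoechst high-intensity objects or normal cells, then normal cells into healthy, pyknosed or fragmented nuclei, then pyknosed cells into mitotic or apoptotic. Per cents of healthy-nucleus cells are reported for the tubulin, mitochondrial-mass and membrane-permeability phenotypes.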
# [1] = 12 h, 1 µM, compound concentration 1 uM, replicate 1
# [2] = 12 h, 1 µM, compound concentration 1 uM, replicate 2
# [3] = 12 h, 10 µM, compound concentration 10 uM, replicate 1
# [4] = 12 h, 10 µM, compound concentration 10 uM, replicate 2
# [5] = 24 h, 1 µM, compound concentration 1 uM, replicate 1
# [6] = 24 h, 1 µM, compound concentration 1 uM, replicate 2
# [7] = 24 h, 10 µM, compound concentration 10 uM, replicate 1
# [8] = 24 h, 10 µM, compound concentration 10 uM, replicate 2
# [9] = 48 h, 1 µM, compound concentration 1 uM, replicate 1
# [10] = 48 h, 1 µM, compound concentration 1 uM, replicate 2
# [11] = 48 h, 10 µM, compound concentration 10 uM, replicate 1
# [12] = 48 h, 10 µM, compound concentration 10 uM, replicate 2
compound,measurement,setting,value
CC1=C(C(=O)Nc2cc3cn[nH]c3cc2F)C(c2ccc(C(F)(F)F)cc2)CC(=O)N1 (stereo not drawn),Population Apoptotic (%),[1],46%
same,Population Fragmented Nuclei (%),[1],9%
same,Population Healthy Nuclei (%),[1],78%
same,Population Hoechst High Intensity Objects (%),[1],4%
same,Population Membrane Permeable-Phenotype (%),[1],6%
same,Population Mitochondria Different-Phenotype (%),[1],5%
same,Population Mitotic Cells (%),[1],53%
same,Population Normal (%),[1],95%
same,Population Pyknosed Nuclei (%),[1],12%
same,Population Tubulin-Different-Phenotype (%),[1],10%
same,Total Cell Count,[1],190
same,Population Apoptotic (%),[2],50%
same,Population Fragmented Nuclei (%),[2],2%
same,Population Healthy Nuclei (%),[2],93%
same,Population Hoechst High Intensity Objects (%),[2],10%
same,Population Membrane Permeable-Phenotype (%),[2],4%
same,Population Mitochondria Different-Phenotype (%),[2],9%
same,Population Mitotic Cells (%),[2],50%
same,Population Normal (%),[2],89%
same,Population Pyknosed Nuclei (%),[2],4%
same,Population Tubulin-Different-Phenotype (%),[2],14%
same,Total Cell Count,[2],76
same,Population Apoptotic (%),[3],40%
same,Population Fragmented Nuclei (%),[3],7%
same,Population Healthy Nuclei (%),[3],77%
same,Population Hoechst High Intensity Objects (%),[3],8%
same,Population Membrane Permeable-Phenotype (%),[3],3%
same,Population Mitochondria Different-Phenotype (%),[3],9%
same,Population Mitotic Cells (%),[3],60%
same,Population Normal (%),[3],91%
same,Population Pyknosed Nuclei (%),[3],14%
same,Population Tubulin-Different-Phenotype (%),[3],4%
same,Total Cell Count,[3],223
same,Population Apoptotic (%),[4],50%
same,Population Fragmented Nuclei (%),[4],21%
same,Population Healthy Nuclei (%),[4],70%
same,Population Hoechst High Intensity Objects (%),[4],9%
same,Population Membrane Permeable-Phenotype (%),[4],5%
same,Population Mitochondria Different-Phenotype (%),[4],12%
same,Population Mitotic Cells (%),[4],50%
same,Population Normal (%),[4],90%
same,Population Pyknosed Nuclei (%),[4],7%
same,Population Tubulin-Different-Phenotype (%),[4],25%
same,Total Cell Count,[4],97
same,Population Apoptotic (%),[5],56%
same,Population Fragmented Nuclei (%),[5],8%
same,Population Healthy Nuclei (%),[5],82%
same,Population Hoechst High Intensity Objects (%),[5],2%
same,Population Membrane Permeable-Phenotype (%),[5],6%
same,Population Mitochondria Different-Phenotype (%),[5],9%
same,Population Mitotic Cells (%),[5],43%
same,Population Normal (%),[5],97%
same,Population Pyknosed Nuclei (%),[5],8%
same,Population Tubulin-Different-Phenotype (%),[5],9%
same,Total Cell Count,[5],176
same,Population Apoptotic (%),[6],42%
same,Population Fragmented Nuclei (%),[6],7%
same,Population Healthy Nuclei (%),[6],86%
same,Population Hoechst High Intensity Objects (%),[6],4%
same,Population Membrane Permeable-Phenotype (%),[6],10%
same,Population Mitochondria Different-Phenotype (%),[6],13%
same,Population Mitotic Cells (%),[6],57%
same,Population Normal (%),[6],95%
same,Population Pyknosed Nuclei (%),[6],6%
same,Population Tubulin-Different-Phenotype (%),[6],16%
same,Total Cell Count,[6],93
same,Population Apoptotic (%),[7],66%
same,Population Fragmented Nuclei (%),[7],6%
same,Population Healthy Nuclei (%),[7],86%
same,Population Membrane Permeable-Phenotype (%),[7],1%
same,Population Mitochondria Different-Phenotype (%),[7],6%
same,Population Mitotic Cells (%),[7],33%
same,Population Pyknosed Nuclei (%),[7],7%
same,Population Tubulin-Different-Phenotype (%),[7],4%
same,Total Cell Count,[7],277
same,Population Apoptotic (%),[8],75%
same,Population Fragmented Nuclei (%),[8],23%
same,Population Healthy Nuclei (%),[8],68%
same,Population Hoechst High Intensity Objects (%),[8],6%
same,Population Membrane Permeable-Phenotype (%),[8],4%
same,Population Mitochondria Different-Phenotype (%),[8],14%
same,Population Mitotic Cells (%),[8],25%
same,Population Normal (%),[8],93%
same,Population Pyknosed Nuclei (%),[8],8%
same,Population Tubulin-Different-Phenotype (%),[8],29%
same,Total Cell Count,[8],119
same,Population Apoptotic (%),[9],34%
same,Population Fragmented Nuclei (%),[9],7%
same,Population Healthy Nuclei (%),[9],85%
same,Population Hoechst High Intensity Objects (%),[9],2%
same,Population Membrane Permeable-Phenotype (%),[9],3%
same,Population Mitochondria Different-Phenotype (%),[9],12%
same,Population Mitotic Cells (%),[9],65%
same,Population Normal (%),[9],97%
same,Population Pyknosed Nuclei (%),[9],7%
same,Population Tubulin-Different-Phenotype (%),[9],11%
same,Total Cell Count,[9],181
same,Population Apoptotic (%),[10],75%
same,Population Fragmented Nuclei (%),[10],6%
same,Population Healthy Nuclei (%),[10],90%
same,Population Hoechst High Intensity Objects (%),[10],4%
same,Population Membrane Permeable-Phenotype (%),[10],6%
same,Population Mitochondria Different-Phenotype (%),[10],18%
same,Population Mitotic Cells (%),[10],25%
same,Population Normal (%),[10],95%
same,Population Pyknosed Nuclei (%),[10],2%
same,Population Tubulin-Different-Phenotype (%),[10],12%
same,Total Cell Count,[10],77
same,Population Fragmented Nuclei (%),[11],7%
same,Population Healthy Nuclei (%),[11],77%
same,Population Hoechst High Intensity Objects (%),[11],2%
same,Population Membrane Permeable-Phenotype (%),[11],3%
same,Population Mitochondria Different-Phenotype (%),[11],12%
same,Population Normal (%),[11],97%
same,Population Pyknosed Nuclei (%),[11],15%
same,Population Tubulin-Different-Phenotype (%),[11],3%
same,Total Cell Count,[11],438
same,Population Apoptotic (%),[12],50%
same,Population Fragmented Nuclei (%),[12],15%
same,Population Healthy Nuclei (%),[12],76%
same,Population Hoechst High Intensity Objects (%),[12],3%
same,Population Membrane Permeable-Phenotype (%),[12],8%
same,Population Mitochondria Different-Phenotype (%),[12],28%
same,Population Mitotic Cells (%),[12],50%
same,Population Normal (%),[12],96%
same,Population Pyknosed Nuclei (%),[12],8%
same,Population Tubulin-Different-Phenotype (%),[12],32%
same,Total Cell Count,[12],170
